# Bioassay records from PubChem BioAssay.
# Pf gamet viab – kills late stage P. falciparum gametocytes; P. falciparum stage V gametocytes, ATP luminescence, 24 h; inhibition, % at 10.9 µM; hit rate 0.065% among 150,000; AID 743093;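 active = inhibition above the mean plus 3 SD of compounds within the control limits, set per campaign, cut at about 38% in these data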
# S1P4 antag – antagonists of human S1P4 receptor. inhibition, % at 4.98 µM. hit rate 0.26% among 220,000. AID 1510. O95977. S1P4-expressing cells, antagonist mode, reporter read-out; in the data active = inhibition above about 29%
# S1P3 antag-1 – antagonists of human S1P3 receptor | Q99500 | CHO S1P3 NFAT-BLA reporter, FRET fluorescence, antagonist mode | hit rate 0.27% among 170,000 | AID 485 | inhibition, % at 4.98 µM;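 active = inhibition above the plate cutoff, the mean inhibition of test wells on that plate plus 3 SD, cut at about 28% in these data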;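 note: cells challenged with S1P at its EC80 of 0.8 µM; blue over green emission ratio from cleaved BLA substrate after 4 h stimulation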
# Target sequence (Q99500 whole entry, looked up): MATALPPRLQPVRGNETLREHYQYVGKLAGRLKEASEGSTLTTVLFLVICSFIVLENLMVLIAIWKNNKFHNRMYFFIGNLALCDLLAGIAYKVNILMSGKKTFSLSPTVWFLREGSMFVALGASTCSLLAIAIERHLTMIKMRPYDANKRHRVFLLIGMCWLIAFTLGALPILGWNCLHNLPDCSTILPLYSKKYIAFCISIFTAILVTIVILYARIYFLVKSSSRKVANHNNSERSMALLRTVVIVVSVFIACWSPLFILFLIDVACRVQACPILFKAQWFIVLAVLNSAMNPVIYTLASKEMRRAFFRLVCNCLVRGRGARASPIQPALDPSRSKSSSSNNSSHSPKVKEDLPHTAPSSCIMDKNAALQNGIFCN
# Biofilm kill mix – mixtures killing C. albicans biofilm; C. albicans biofilm persisters + clotrimazole, fluorescence viability; primary screen in compound mixtures of four per well; inhibition, % at 7.6 µM; hit rate 0.02% among 120,000;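 active = inhibition above 30.3% in the primary screen of four-compound pools, then above 30% when the compound was retested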;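 note: compounds exposed to preformed 24 h biofilms for 48 h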
#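 Probe or stimulus – Clotrimazole 50 µg/mL co-treatment · System – C. albicans biofilms · Schedule – 24 h biofilm formation, then 48 h compound exposure, 37 °C · Evaluation – percent inhibition of biofilm viability · Technique – 2-h Alamar Blue fluorescence, 535/590 nm excitation/emission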
# S1P4 agonist – agonists of human S1P4 receptor; O95977; S1P4-expressing cell line, agonist reporter assay; activation, % at 4.98 µM; hit rate 0.35% among 220,000; AID 1509; in the data active = activation above about 11%
# S1P3 antag-2 – human S1P3 receptor antagonism, confirmation | shares compounds with S1P3 antag-1 | CHO S1P3 NFAT-BLA reporter, FRET, antagonist mode | inhibition, % at 4.98 µM | hit rate 30% among 240 | AID 1429;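 active = inhibition above the hit threshold that was computed for the earlier primary screen, cut at about 30% in these data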
# Numbers stand for hits; . = inactive; / = not tested or not shown; ! = a repeat was not active. An excerpt weighted towards active compounds, which were near 0.77% of everything screened.
SMILES,Pf gamet viab,S1P4 antag,S1P3 antag-1,Biofilm kill mix,S1P4 agonist,S1P3 antag-2
COc1ccc(C(=O)NCc2ccc(-n3cccc3)cc2)cc1OC,.,.,41.4,.,.,.
CSC1=NCCN1C(=O)c1ccc(S(=O)(=O)N2CCCCC2)cc1,/,.,.,/,166.4,/
C/C(=N\Nc1ccc([N+](=O)[O-])cc1)c1ccc(O)cc1,.,.,34.3,.,.,.
N#CC1=C(N)Oc2cc3c(cc2C1c1ccc(Cl)cc1)OCO3 (stereo not given),.,.,72,/,.,/
COc1ccccc1S(=O)(=O)CC(O)COc1ccc(C#N)cc1 (stereo not given),/,.,.,.,.,/
COc1ccc(C(=O)NC(Nc2ccc(C)cc2)C(Cl)(Cl)Cl)cc1 (stereo not given),.,.,43.5,.,.,58.3
COc1ccc(NC(=O)c2cnc3sccn3c2=O)cc1,.,.,.,/,.,/
O=C(NNC1=Nc2cccc3cccc1c23)c1ccc(Br)cc1,.,.,.,.,.,/
COc1ccc(CCNc2ncnc3sccc23)cc1OC,.,.,49.1,.,.,.
Cn1c(Cn2c(=O)sc3ccccc32)nnc1SCC(=O)Nc1ccccc1F,/,.,99,/,.,/
O=S(=O)(c1cccs1)N1CCN(S(=O)(=O)c2cccs2)CC1,.,.,.,.,.,/
C[N+]1=C(/C=C/Nc2ccccc2Cl)C(C)(C)c2ccccc21,/,.,.,.,.,/
CCCCNC(=O)COC(=O)c1c2c(nc3ccccc13)/C(=C/c1cccs1)CC2,/,.,36.7,.,.,.
Nc1nc(Nc2ccccc2Br)nc(C(F)(F)F)n1,/,.,.,/,.,/
S=c1[nH]ccn1-c1ccccc1Cl,.,.,73.1!,.,.,.
CC(C)(C)C(=O)/C(=C\c1ccc([N+](=O)[O-])cc1)n1cncn1,/,54.8,/,.,.,/
COc1ccc(CC(=O)Nc2ccc(-c3cn4ccc(C)cc4n3)cc2)cc1,/,.,/,/,.,/
CNC(=O)NC(=O)C(C)OC(=O)c1c2c(nc3ccccc13)/C(=C/c1cccs1)CC2 (stereo not given),.,.,.,.,.,/
COc1ccc(-n2nc(C#N)c(Cl)cc2=O)cc1,.,30,.,.,.,/
COc1ccc(S(=O)(=O)/N=C2/C=CC(=O)C(C)=C2C)cc1,/,.,/,/,.,/
CCC(CC)C(=O)Nc1cccc(-c2nc3ccccc3o2)c1,/,.,61,/,.,/
O=C(CCCn1cc([N+](=O)[O-])cn1)N1CCCCC1,.,.,.,.,.,/
O=C(c1cc2cc(Cl)ccc2[nH]1)N1CCN(c2ccccn2)CC1,.,/,/,/,/,/
N=c1n(CCN2CCOCC2)c2ccccc2n1CC(=O)c1ccc(Cl)c(Cl)c1,.,.,.,/,.,/
O=C(CSc1nc2ccccc2c(=O)n1Cc1ccco1)NCc1ccccc1,/,.,76,/,.,/
SMILES,Pf gamet viab,S1P4 antag,S1P3 antag-1,Biofilm kill mix,S1P4 agonist,S1P3 antag-2
CCCCN(CC)C(=O)c1ccc(Cl)cc1,.,.,.,.,.,/
CCS(=O)(=O)N1CCC(NC(=O)C(Cc2cccc(OC)c2OC)NC(C)=O)CC1 (stereo not given),.,/,/,/,/,/
NC(=O)c1sc2nc(-c3ccccc3)c3c(c2c1N)CCCC3,.,.,.,.,.,/
CCC(C)(C)C1CCc2c(sc(N)c2C(N)=O)C1 (stereo not given),.,.,38.1,.,.,.
O=C(Nc1ccc(Cl)cc1)Nc1cccc2nsnc12,/,.,29.2,.,.,.
CCC(CO)Oc1cc(NCc2ccccc2Cl)c2ncn(C(C)C)c2c1 (stereo not given),.,/,/,/,/,/
Cc1cc(=O)n2[nH]c(SCc3c(F)cccc3Cl)nc2n1,.,/,/,/,/,/
CC(C)NC(=O)/C(C#N)=C/c1ccc(N(C)C)o1,.,.,.,.,.,/
COc1ccc(OCC(O)CNC(=O)c2sccc2Cl)cc1 (stereo not given),.,.,.,.,.,/
CC(C)CNC(=O)c1cccc(NC(=O)Cc2ccc(Br)cc2)c1,.,.,30.2,.,.,.
Cc1cc(C)nc(SCC(=O)Nc2ccnc3ccccc23)n1,.,.,29.9,.,.,.
CCOC(=O)C1=C(N)n2c(s/c(=C/c3ccco3)c2=O)=C(C(=O)OC)C1c1ccco1 (stereo not given),.,.,81,/,.,/
NC(=O)c1c(NC(=O)c2cccs2)sc2c1CCCCCC2,/,.,54.4,/,.,/
Cc1ccnc(SCc2ccc(C(=O)O)cc2)n1,.,/,/,/,/,/
COc1ccccc1CN1CN(S(=O)(=O)c2ccccc2)c2nc3ccccc3nc21,.,.,.,.,.,/
CN(C)c1ccc(-c2n[nH]c(=S)n2-c2ccccc2)cc1,/,.,.,.,.,/
O=C(/C=C/c1ccc(Cl)cc1)c1cccnc1,.,.,/,/,.,/
Cn1nc(-c2ccccn2)nc2c(=O)n(C)c(=O)nc1-2,.,104.0,81.1,.,.,89.9
O=C(CSc1ccccc1)NCCc1ccc(F)cc1,.,/,/,/,/,/
CC(C)C(NC(=O)OCc1ccccc1)C(=O)N1CCOCCOCCOCC1 (stereo not given),.,.,.,.,.,/
CCOC(=O)C1CCCN(S(=O)(=O)c2ccc(S(=O)(=O)N(CC)CC)cc2)C1 (stereo not given),/,.,48.0,.,.,.
CCOC(=O)COc1ccc(/C=C2\NC(=S)N(CC)C2=O)cc1,.,.,.,.,.,/
O=[N+]([O-])c1ccc(N2CCOCC2)cc1O,.,.,.,.,.,/
COc1ccc(NC(=O)/C(Cl)=C(/Cl)S(=O)Cc2ccc(Cl)cc2)cn1 (stereo not given),.,52,44,.,.,/
CCn1cc(Cl)c(C(=O)Nc2ccccc2C(N)=O)n1,/,.,.,.,.,/
SMILES,Pf gamet viab,S1P4 antag,S1P3 antag-1,Biofilm kill mix,S1P4 agonist,S1P3 antag-2
Cc1ccc(S(=O)(=O)NCCc2nnc3ccc(SCC(=O)Nc4nc5ccccc5s4)nn23)cc1,/,.,28.2,.,.,.
COc1cc(S(=O)(=O)N(Cc2cccnc2)Cc2cccc(OC)c2OC)ccc1-n1cnnn1,.,.,.,.,.,/
CC1=C(C)/C(=N\OS(=O)(=O)c2ccc(C)cc2)C=CC1=O,.,43,.,.,.,/
CCOC(=O)N1CCC(N(CCN(C)C)C(=S)Nc2cc(Cl)cc(Cl)c2)CC1,.,.,29.0,.,.,.
Clc1ccccc1C1=CC(c2ccco2)n2ncnc2N1 (stereo not given),.,.,32.4,.,.,.
CCn1c(N)c(C(=O)NCc2cccnc2)sc1=S,/,.,54.2,/,.,/
COc1ccc(OC)c(Nc2ccc(Nc3cc(OC)ccc3OC)nn2)c1,.,.,30.8,.,.,.
Cc1nn(-c2nc3ccccc3[nH]2)c(=O)c2ccccc12,61.1,.,.,.,.,/
c1ccc2c(c1)OCC(CNc1ncnc3sccc13)O2 (stereo not given),.,.,43.3,.,.,.
O=C(NCCc1ccccc1)c1ccc2c(c1)S(=O)(=O)c1cc(Cl)ccc1C2=O,.,/,/,/,/,/
CNc1nc(Nc2ccccc2)nc(OCC(F)(F)F)n1,.,.,38.8,.,.,.
